Assay [1] concerns Hepatitis C virus. Description: Inhibition of hepatitis C virus RNA replication in a subgenomic replicon cell line. The class given is functional, organism-based, Hepacivirus hominis. In a few lines: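 HCV subgenomic replicon cells exposed to compound for 48 h; relative HCV replicon RNA then measured by luciferase reporter assay.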
For orientation: In antiviral work, replicon cells carry a viral genome segment that copies itself.

In assay [2] the test system is Hepatitis C virus. Description: Cytotoxicity concentration to inhibit hepatitis C virus RNA replication in a subgenomic replicon cell line. The class given is functional, Hepacivirus hominis. Summed up:
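MTS assay run on samples set up in parallel with the HCV subgenomic replicon cultures.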

For 45 molecules, EC50 and CC50 results are on record in ChEMBL document CHEMBL1144291, “Synthesis of 9-(2-beta-C-methyl-beta-d-ribofuranosyl)-6-substituted purine derivatives as inhibitors of HCV RNA replication” (Bioorg Med Chem Lett, 2005).

The structures appear in SMILES notation.

The term EC50 denotes the concentration needed to bring the measured effect to its halfway point. Read a low EC50 as greater potency. What is called CC50 is the concentration that lowers cell viability or growth by half. For `C[C@]1(O)C(n2cnc3c2NCN=C3NCCO)O[C@H](CO)[C@H]1O` (stereo not given in full), in the assay on Hepatitis C virus [1], the EC50 is 60 µM. In the assay on Hepatitis C virus [2], this molecule came in with a CC50 of 300 µM.
For `CN(O)c1ncnc2c1ncn2C1O[C@H](CO)[C@@H](O)[C@@]1(C)O` (stereo not given in full), in that order: 4 µM and 300 µM.
Turning to `CCNC(=O)N(O)c1ncnc2c1ncn2C1O[C@H](CO)[C@@H](O)[C@@]1(C)O` (stereo not given in full), the EC50 in the assay on Hepatitis C virus [1] was 2.2 µM. The midpoint of cytotoxicity in the assay with Hepatitis C virus [2], the CC50, lay at 200 µM.
For `CC(CNC1=NCNc2c1ncn2C1O[C@H](CO)[C@@H](O)[C@@]1(C)O)c1ccccc1` (stereo not given in full), in that order: 25 µM and 300 µM.
In the assay with Hepatitis C virus [1], `CN(C)c1ncnc2c1ncn2C1O[C@H](CO)[C@@H](O)[C@@]1(C)O` (stereo not given in full) displayed an EC50 of 9 µM. In the assay with Hepatitis C virus [2], this molecule displayed a half-maximal cytotoxic concentration (CC50) of 300 µM.
For `CONc1ncnc2c1ncn2C1O[C@H](CO)[C@@H](O)[C@@]1(C)O` (stereo not given in full), in that order: 4 µM and 300 µM.
For `CSc1cccc(Nc2ncnc3c2ncn3C2O[C@H](CO)[C@@H](O)[C@@]2(C)O)c1` (stereo not given in full), in that order: 300 µM and 300 µM.
For `CCOc1ncnc2c1ncn2C1O[C@H](CO)[C@@H](O)[C@@]1(C)O` (stereo not given in full), in that order: 13 µM and 300 µM.
`C[C@@]1(O)[C@H](O)[C@@H](CO)O[C@H]1n1cnc2c(N)ncnc21` showed an EC50 in the assay on Hepatitis C virus [1] of 0.3 µM. In the assay with Hepatitis C virus [2], this molecule displayed a CC50 of 300 µM.
For `CCNC(=O)N(OC)c1ncnc2c1ncn2C1O[C@H](CO)[C@@H](O)[C@@]1(C)O` (stereo not given in full), in that order: 80 µM and 300 µM.
For `CON(C)c1ncnc2c1ncn2C1O[C@H](CO)[C@@H](O)[C@@]1(C)O` (stereo not given in full), in that order: 33 µM and 300 µM.
For `COc1ncnc2c1ncn2C1O[C@H](COP(=O)(OCCSC(=O)C(C)(C)C)OCCSC(=O)C(C)(C)C)[C@@H](O)[C@@]1(C)O` (stereo not given in full), in that order: 0.1 µM and 300 µM.
`C[C@]1(O)C(n2cnc3c2NCN=C3N(CCO)CCO)O[C@H](CO)[C@H]1O` (stereo not given in full) displayed an EC50 with Hepatitis C virus [1] of 20 µM. The molecule also showed a CC50 with Hepatitis C virus [2] of 300 µM.
For `C[C@]1(O)C(n2cnc3c(N(O)C(=O)Nc4ccccc4)ncnc32)O[C@H](CO)[C@H]1O` (stereo not given in full), in that order: 1.8 µM and 300 µM.
For `CSc1ncnc2c1ncn2C1O[C@H](CO)[C@@H](O)[C@@]1(C)O` (stereo not given in full), in that order: 11 µM and 300 µM.
For `C[C@]1(O)C(n2cnc3c(N4CCCS4)ncnc32)O[C@H](CO)[C@H]1O` (stereo not given in full), in that order: 15 µM and 200 µM.
With `COC(=O)N(O)c1ncnc2c1ncn2C1O[C@H](CO)[C@@H](O)[C@@]1(C)O` (stereo not given in full), the EC50 in the assay on Hepatitis C virus [1] was determined as 3 µM. This molecule came in with a CC50 in the assay on Hepatitis C virus [2] of 250 µM.
Consider `C[C@]1(O)C(n2cnc3c(N4CCOCC4)ncnc32)O[C@H](CO)[C@H]1O` (stereo not given in full), for which the EC50 in the assay with Hepatitis C virus [1] was found to be 100 µM. In the assay on Hepatitis C virus [2], this molecule returned a CC50 of 300 µM.
For `CCNC(=O)N(O)C1=NCNc2c1ncn2C1O[C@H](CO)[C@@H](O)[C@@]1(C)O` (stereo not given in full), in that order: 200 µM and 300 µM.
For `C[C@]1(O)C(n2cnc3c(-c4cccs4)ncnc32)O[C@H](CO)[C@H]1O` (stereo not given in full), in that order: 80 µM and 200 µM.
Consider `CNc1ncnc2c1ncn2C1O[C@H](CO)[C@@H](O)[C@@]1(C)O` (stereo not given in full), for which the concentration for a half-maximal effect (EC50) in the assay on Hepatitis C virus [1] amounted to 1 µM. The molecule further showed a CC50 in the assay on Hepatitis C virus [2] of 300 µM.
For `C[C@]1(O)C(n2cnc3c(C(=N)N)ncnc32)O[C@H](CO)[C@H]1O` (stereo not given in full), in that order: 100 µM and 300 µM.
Molecule `CCOc1ncnc2c1ncn2C1O[C@H](COP(=O)(OCCSC(C)=O)OCCSC(C)=O)[C@@H](O)[C@@]1(C)O` (stereo not given in full) came in with a half-maximal effective concentration (EC50) in the assay on Hepatitis C virus [1] of 0.08 µM. The midpoint of cytotoxicity with Hepatitis C virus [2], the CC50, lay at 300 µM.
For `C[C@]1(O)C(n2cnc3c(NCC4CCCO4)ncnc32)O[C@H](CO)[C@H]1O` (stereo not given in full), in that order: 300 µM and 300 µM.
In turn, `C[C@]1(O)C(n2cnc3c(NCCN)ncnc32)O[C@H](CO)[C@H]1O` (stereo not given in full) showed an EC50 in the assay with Hepatitis C virus [1] of 25 µM. Besides, the cytotoxic concentration (CC50) in the assay on Hepatitis C virus [2] was 300 µM.
`C[C@]1(O)C(n2cnc3c(NOCCO)ncnc32)O[C@H](CO)[C@H]1O` (stereo not given in full) came in with an EC50 with Hepatitis C virus [1] of 80 µM. Also, the CC50 with Hepatitis C virus [2] came to 300 µM.
For `C[C@]1(O)C(n2cnc3c(C(=N)S)ncnc32)O[C@H](CO)[C@H]1O` (stereo not given in full), in that order: 120 µM and 300 µM.
For `CCNC(=O)Nc1ncnc2c1ncn2C1O[C@H](CO)[C@@H](O)[C@@]1(C)O` (stereo not given in full), in that order: 80 µM and 300 µM.
For `CCC(=O)N(O)c1ncnc2c1ncn2C1O[C@H](CO)[C@@H](O)[C@@]1(C)O` (stereo not given in full), in that order: 3.3 µM and 300 µM.
As to `CC(C)NC(=O)N(O)c1ncnc2c1ncn2C1O[C@H](CO)[C@@H](O)[C@@]1(C)O` (stereo not given in full), a half-maximal effect with Hepatitis C virus [1] (EC50) was put at 6 µM. The molecule also displayed a CC50 with Hepatitis C virus [2] of 300 µM.
For `COc1ncnc2c1ncn2C1O[C@H](CO)[C@@H](O)[C@@]1(C)O` (stereo not given in full), in that order: 9 µM and 300 µM.
On to `C[C@]1(O)C(n2cnc3c(N(O)C(=O)OCc4ccccc4)ncnc32)O[C@H](CO)[C@H]1O` (stereo not given in full), for which the EC50 with Hepatitis C virus [1] was 20 µM. This molecule also yielded a CC50 in the assay with Hepatitis C virus [2] of 300 µM.
Take `CCNc1ncnc2c1ncn2C1O[C@H](CO)[C@@H](O)[C@@]1(C)O` (stereo not given in full): the EC50 in the assay with Hepatitis C virus [1] amounted to 8 µM. In the assay on Hepatitis C virus [2], this molecule had a CC50 of 300 µM.
In the assay on Hepatitis C virus [1], `C[C@]1(O)C(n2cnc3c(-c4ccsc4)ncnc32)O[C@H](CO)[C@H]1O` (stereo not given in full) came in with an EC50 of 300 µM. Moreover, in the assay on Hepatitis C virus [2], the CC50 was 300 µM.
For the molecule `C[C@]1(O)C(n2cnc3c(C(=N)NO)ncnc32)O[C@H](CO)[C@H]1O` (stereo not given in full), in the assay on Hepatitis C virus [1], the EC50 stood at 100 µM. It took 300 µM to reach half-maximal cytotoxicity in the assay on Hepatitis C virus [2] (CC50).
As for `C[C@]1(O)C(n2cnc3c(O)ncnc32)O[C@H](CO)[C@H]1O` (stereo not given in full), in the assay on Hepatitis C virus [1], it took 8 µM to reach a half-maximal effect (EC50). In the assay on Hepatitis C virus [2], this molecule yielded a CC50 of 300 µM.
`C[C@]1(O)C(n2cnc3c(NCCC(N)=O)ncnc32)O[C@H](CO)[C@H]1O` (stereo not given in full) had an EC50 in the assay on Hepatitis C virus [1] of 150 µM. This molecule also returned a CC50 in the assay on Hepatitis C virus [2] of 300 µM.
In the case of `CCONc1ncnc2c1ncn2C1O[C@H](CO)[C@@H](O)[C@@]1(C)O` (stereo not given in full), a half-maximal response with Hepatitis C virus [1] (EC50) required 30 µM. Besides, in the assay on Hepatitis C virus [2], the CC50 came out at 300 µM.
For `C[C@]1(O)C(n2cnc3c2NCN=C3NOCCO)O[C@H](CO)[C@H]1O` (stereo not given in full), in that order: 80 µM and 300 µM.
For `CCOc1ccccc1CNc1ncnc2c1ncn2C1O[C@H](CO)[C@@H](O)[C@@]1(C)O` (stereo not given in full), in that order: 50 µM and 250 µM.
In the assay with Hepatitis C virus [1], `CNCCN(C)c1ncnc2c1ncn2C1O[C@H](CO)[C@@H](O)[C@@]1(C)O` (stereo not given in full) had an EC50 of 200 µM. The half-maximal cytotoxic concentration (CC50) with Hepatitis C virus [2] stood at 300 µM.
Regarding `COC(=N)c1ncnc2c1ncn2C1O[C@H](CO)[C@@H](O)[C@@]1(C)O` (stereo not given in full), in the assay on Hepatitis C virus [1], a half-maximal response (EC50) required 120 µM. In addition, in the assay with Hepatitis C virus [2], it took 300 µM to reach half-maximal cytotoxicity (CC50).
For `C[C@]1(O)C(n2cnc3c(-c4ccco4)ncnc32)O[C@H](CO)[C@H]1O` (stereo not given in full), in that order: 275 µM and 300 µM.
For `CC1(C)OCC(CNc2ncnc3c2ncn3C2O[C@H](CO)[C@@H](O)[C@@]2(C)O)O1` (stereo not given in full), in that order: 300 µM and 300 µM.
For `C[C@]1(O)C(n2cnc3c(NO)ncnc32)O[C@H](CO)[C@H]1O` (stereo not given in full), in that order: 1.8 µM and 300 µM.
